ChEMBL document CHEMBL4613213, “Anibamine and Its Analogues: Potent Antiplasmodial Agents from Aniba citrifolia” (J Nat Prod, 2020)
Activity calls are given as the source filed them. The rule behind the calls is not given here.

Key:
[1] = system: Plasmodium falciparum; experiment: Antiplasmodial activity against Plasmodium falciparum Dd2 assessed as reduction in parasite growth after 72 hrs by SYBR Green 1 staining based assay; assay type: functional, organism-based; conditions: read-out: IC50
How it was run: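 Dd2 cultures started at ring stage, 1% hematocrit and 1% parasitemia. Grown 72 h at 37 °C in 5% CO2/5% O2/90% N2 across increasing drug concentrations. Viability read by SYBR Green I DNA quantitation in lysis buffer. IC50 from nonlinear regression; mean of three independent determinations, each in triplicate, ± SEM.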

[2] = system: A2780; experiment: Cytotoxicity against human A2780 cells assessed as reduction in cell viability after 2 days by AlamarBlue assay; assay type: ADME, cell-based; conditions: A2780, 48 h
[3] = Hemolytic activity in human RBC; assay type: cell-based, Erythrocyte; conditions: human red blood cells (erythrocytes)
[4] = system: Plasmodium falciparum; experiment: Antiplasmodial activity against Plasmodium falciparum Dd2 schizonts form infected in erythrocytes assessed as reduction in ring stage formation at 1 uM after 6 hrs by Giemsa staining based light microscopic method; assay type: functional, organism-based
How it was run: (§1)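 Compound added at schizont stage (40–42 post-invasion). Morphology assessed on Giemsa-stained thin blood smears at 6, 24 and 48 h of treatment and compared with untreated controls. Two or more independent experiments.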

[5] = system: Plasmodium falciparum; experiment: Antiplasmodial activity against Plasmodium falciparum Dd2 ring stage form infected in erythrocytes assessed as reduction in parasite growth at 1 uM after 6 to 72 hrs by Giemsa staining based light microscopic method; assay type: functional, organism-based
How it was run: (§2)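 Compound added at ring stage (2–4 h post-invasion). Development followed on Giemsa-stained thin blood smears after 6, 24, 48 and 72 h of treatment and compared with untreated controls. Two or more independent experiments.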

[6] = system: Plasmodium falciparum; experiment: Antiplasmodial activity against Plasmodium falciparum Dd2 schizonts form infected in erythrocytes assessed as reduction in reinvasion at 1 uM after 6 hrs by Giemsa staining based light microscopic method; assay type: functional, organism-based; how it was run: as §1
[7] = system: Plasmodium falciparum; experiment: Antiplasmodial activity against Plasmodium falciparum Dd2 ring stage form infected in erythrocytes assessed as reduction in reinvasion at 1 uM after 48 to 72 hrs by Giemsa staining based light microscopic method; assay type: functional, organism-based; how it was run: as §2
[8] = system: Plasmodium falciparum; experiment: Antiplasmodial activity against Plasmodium falciparum Dd2 schizonts form infected in erythrocytes assessed as reduction in parasite growth at 1 uM after 6 hrs by Giemsa staining based light microscopic method; assay type: functional, organism-based; how it was run: as §1
[9] = Cytotoxicity against mouse 3T3 cells by neutral red uptake assay; assay type: cell-based; conditions: NIH3T3 cells, read-out: TC50 (the source's name)
[10] = system: Plasmodium falciparum; experiment: Antiplasmodial activity against Plasmodium falciparum Dd2 schizonts form infected in erythrocytes assessed as morphological defects at 0.5 uM after 48 hrs by Giemsa staining based light microscopic method; assay type: functional, organism-based; how it was run: as §1
[11] = system: Plasmodium falciparum; experiment: Antiplasmodial activity against Plasmodium falciparum Dd2 schizonts form infected in erythrocytes assessed as reduction in ring stage formation at 0.5 uM after 6 hrs by Giemsa staining based light microscopic method; assay type: functional, organism-based; how it was run: as §1
[12] = system: Plasmodium falciparum; experiment: Antiplasmodial activity against Plasmodium falciparum Dd2 schizonts form infected in erythrocytes assessed as reduction in parasite growth at 0.5 uM after 6 hrs by Giemsa staining based light microscopic method; assay type: functional, organism-based; how it was run: as §1
[13] = system: Plasmodium falciparum; experiment: Antiplasmodial activity against Plasmodium falciparum Dd2 schizonts form infected in erythrocytes assessed as reduction in reinvasion at 0.5 uM after 6 hrs by Giemsa staining based light microscopic method; assay type: functional, organism-based; how it was run: as §1
[14] = system: Plasmodium falciparum; experiment: Antiplasmodial activity against Plasmodium falciparum Dd2 schizonts form infected in erythrocytes assessed as reduction in trophozoites formation at 0.5 uM after 48 hrs by Giemsa staining based light microscopic method; assay type: functional, organism-based; how it was run: as §1
[15] = system: Plasmodium falciparum; experiment: Antiplasmodial activity against Plasmodium falciparum Dd2 ring stage form infected in erythrocytes assessed as reduction in parasite growth at 0.5 uM after 6 to 72 hrs by Giemsa staining based light microscopic method; assay type: functional, organism-based; how it was run: as §2
[16] = system: Plasmodium falciparum; experiment: Antiplasmodial activity against Plasmodium falciparum Dd2 ring stage form infected in erythrocytes assessed as reduction in reinvasion at 0.5 uM after 48 to 72 hrs by Giemsa staining based light microscopic method; assay type: functional, organism-based; how it was run: as §2
[17] = system: Plasmodium falciparum; experiment: Antiplasmodial activity against Plasmodium falciparum Dd2 schizonts form infected in erythrocytes assessed as reduction in trophozoites formation at 1 uM after 48 hrs by Giemsa staining based light microscopic method; assay type: functional, organism-based; how it was run: as §1
[18] = system: Plasmodium falciparum; experiment: Antiplasmodial activity against Plasmodium falciparum Dd2 schizonts form infected in erythrocytes assessed as morphological defects formation at 1 uM after 48 hrs by Giemsa staining based light microscopic method; assay type: functional, organism-based; how it was run: as §1
[19] = Plasmodium falciparum, Dd2, 72 h

CCCCCCCCCCc1c(C)cc(C)nc1CCCOC
IC50 [1, 19]: > 20000 nM

C=CCc1c(O)c(OC)cc2c1O[C@H](c1ccc3c(c1)OCO3)[C@H]2C
IC50 [1, 19]: 30000 nM | IC50 [2]: 10000 to 35000 nM

CCCCCCCCCCc1c(C)cc(CCCOC)nc1C
IC50 [1, 19]: 5300 nM

CCCCCCCC/C=C\c1c(C)cc(CCCOC)nc1C
IC50 [1, 19]: 6300 nM

CCCCCCCC/C=C/c1c(C)c(CCCCCCCCCC)c2[n+](c1C)CCC2
IC50 [1, 19]: 244 nM | IC50 [2]: 241 nM

CCCCCCCC/C=C\c1c(C)c(/C=C\CCCCCCCC)c2[n+](c1C)CCC2 [AANIBAMINE]
HC50 [3]: > 58 µM | IC50 [1]: 110 nM

CCCCCCCCCCc1c(C)cc(C)nc1C
IC50 [1, 19]: > 20000 nM

CCCCCCCC/C=C\c1c(C)cc2[n+](c1C)CCC2
Activity [4]: inactive | IC50 [1, 19]: 142 nM | Activity [5]: inactive | Activity [6]: inactive | Activity [7]: inactive | Activity [8]: inactive

CCCCCCCC/C=C\c1c(C)nc(CCCOC)c(/C=C/CCCCCCCC)c1C
IC50 [1, 19]: > 20000 nM

CCCCCCCC/C=C\c1c(C)c(/C=C\CCCCCCCC)c2[n+](c1C)CCC2 [ANIBAMINE]
IC50 [1, 19]: 170 nM | CC50 [9]: > 22000 nM | IC50 [2]: 223 nM

CCCCCCCC/C=C/c1c(C)c(/C=C/CCCCCCCC)c2[n+](c1C)CCC2
HC50 [3]: > 58 µM | Activity [10]: Active | IC50 [1, 19]: 96 nM | Activity [11]: inactive | Activity [12]: inactive | Activity [13]: inactive | Activity [14]: Active

CCCCCCCC/C=C/c1c(C)cc(C)[n+]2c1CCC2
IC50 [1, 19]: 58 nM | Activity [15]: inactive | Activity [11]: inactive | Activity [12]: inactive | Activity [16]: inactive | Activity [13]: inactive

CCCCCCCC/C=C/c1c(C)nc(CCCOC)c(/C=C/CCCCCCCC)c1C
IC50 [1, 19]: > 20000 nM

C[C@@H]1CC[C@H]2[C@@H](C)C(=O)O[C@@H]3O[C@@]4(C)CC[C@@H]1[C@]32OO4 [ARTEMISININ]
IC50 [1, 19]: 6.5 nM

CCCCCCCC/C=C\c1c(C)nc(C)c(/C=C\CCCCCCCC)c1C
IC50 [1, 19]: > 20000 nM

CCCCCCCC/C=C/c1c(C)c(/C=C/CCCCCCCC)c2[n+](c1C)CCCC2
Activity [4]: inactive | HC50 [3]: > 58 µM | Activity [17]: Active | IC50 [1, 19]: 61 nM | Activity [18]: Active | Activity [6]: inactive | Activity [8]: inactive

C=CC[C@@]12C=C(OC)C(=O)C=C1O[C@H](c1ccc3c(c1)OCO3)[C@H]2C
IC50 [1, 19]: > 30000 nM | IC50 [2]: 10000 to 50000 nM

CCCCCCCCCCc1c(C)c(CCCCCCCCCC)c2[n+](c1C)CCCCC2
Activity [4]: inactive | HC50 [3]: > 58 µM | Activity [17]: Active | IC50 [1, 19]: 77 nM | Activity [18]: Active | Activity [6]: inactive | Activity [8]: inactive

COc1cc(C/C=C(\C)CCC=C(C)C)c(O)c(-c2cc3cc(OC)cc(C/C=C(\C)CCC=C(C)C)c3oc2=O)c1
IC50 [1, 19]: 18200 nM

CCCCCCCCCCc1c(C)nc(C)c(CCCCCCCCCC)c1C
IC50 [1, 19]: > 20000 nM

CCCCCCCC/C=C\c1c(C)cc(C)nc1CCCOC
IC50 [1, 19]: 8800 nM
